8 molecules from ChEMBL document CHEMBL3392991, “Structure-based design of bacterial nitric oxide synthase inhibitors” (J Med Chem, 2015) can be followed below.

The subject of experiment [1] is Bacillus subtilis. Description: Displacement of imidazole from Bacillus subtilis NOS.
Experiment [2] has as its system Bacillus subtilis. The experiment can be described thus: Displacement of imidazole from Bacillus subtilis NOS in presence of 50 uM H4B.
In another experiment the target is Nitric oxide synthase 1 (Rattus norvegicus, UniProt P29476). The experiment can be described thus: Inhibition of rat nNOS.
Sequence of Nitric oxide synthase 1 (P29476 whole entry): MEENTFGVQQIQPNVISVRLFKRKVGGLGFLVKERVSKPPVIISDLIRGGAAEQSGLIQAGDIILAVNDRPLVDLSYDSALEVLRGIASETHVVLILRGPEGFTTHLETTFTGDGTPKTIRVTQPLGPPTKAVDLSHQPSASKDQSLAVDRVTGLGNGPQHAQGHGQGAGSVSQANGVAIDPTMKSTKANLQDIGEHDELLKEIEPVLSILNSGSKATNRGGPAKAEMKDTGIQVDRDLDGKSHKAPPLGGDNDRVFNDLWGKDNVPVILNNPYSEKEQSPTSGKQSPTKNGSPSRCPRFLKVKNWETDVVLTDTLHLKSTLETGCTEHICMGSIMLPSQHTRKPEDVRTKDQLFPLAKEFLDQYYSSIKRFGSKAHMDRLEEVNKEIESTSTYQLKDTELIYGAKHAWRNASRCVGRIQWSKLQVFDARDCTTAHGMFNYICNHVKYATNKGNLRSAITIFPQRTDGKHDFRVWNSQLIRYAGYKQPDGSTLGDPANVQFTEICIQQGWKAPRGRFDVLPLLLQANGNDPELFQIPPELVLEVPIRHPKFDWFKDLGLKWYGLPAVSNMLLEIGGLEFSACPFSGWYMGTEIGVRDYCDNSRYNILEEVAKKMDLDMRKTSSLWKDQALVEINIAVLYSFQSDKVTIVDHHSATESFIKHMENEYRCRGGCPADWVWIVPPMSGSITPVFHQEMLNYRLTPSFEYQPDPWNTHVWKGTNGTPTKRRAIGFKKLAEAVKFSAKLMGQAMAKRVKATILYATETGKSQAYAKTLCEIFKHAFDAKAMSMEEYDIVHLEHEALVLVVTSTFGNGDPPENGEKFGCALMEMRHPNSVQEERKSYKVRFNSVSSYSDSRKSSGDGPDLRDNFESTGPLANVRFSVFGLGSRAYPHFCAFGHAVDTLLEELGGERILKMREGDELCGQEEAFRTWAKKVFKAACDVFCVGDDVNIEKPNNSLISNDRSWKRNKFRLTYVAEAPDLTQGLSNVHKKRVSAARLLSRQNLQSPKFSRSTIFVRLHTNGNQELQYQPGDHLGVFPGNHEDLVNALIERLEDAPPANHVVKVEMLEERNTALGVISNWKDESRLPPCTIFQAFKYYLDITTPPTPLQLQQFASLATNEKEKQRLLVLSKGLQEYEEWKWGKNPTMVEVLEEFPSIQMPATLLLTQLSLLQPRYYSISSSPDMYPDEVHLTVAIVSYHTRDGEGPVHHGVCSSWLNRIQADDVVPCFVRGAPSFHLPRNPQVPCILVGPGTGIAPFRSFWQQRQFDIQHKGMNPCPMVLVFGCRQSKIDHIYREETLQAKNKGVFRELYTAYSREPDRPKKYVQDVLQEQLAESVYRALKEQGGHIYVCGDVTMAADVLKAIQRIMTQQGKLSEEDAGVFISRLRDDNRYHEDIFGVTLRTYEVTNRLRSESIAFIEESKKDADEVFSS
Experiment [3] deals with T1, Nitric oxide synthase, inducible (Mus musculus, UniProt P29477).
T1 sequence (P29477 whole entry): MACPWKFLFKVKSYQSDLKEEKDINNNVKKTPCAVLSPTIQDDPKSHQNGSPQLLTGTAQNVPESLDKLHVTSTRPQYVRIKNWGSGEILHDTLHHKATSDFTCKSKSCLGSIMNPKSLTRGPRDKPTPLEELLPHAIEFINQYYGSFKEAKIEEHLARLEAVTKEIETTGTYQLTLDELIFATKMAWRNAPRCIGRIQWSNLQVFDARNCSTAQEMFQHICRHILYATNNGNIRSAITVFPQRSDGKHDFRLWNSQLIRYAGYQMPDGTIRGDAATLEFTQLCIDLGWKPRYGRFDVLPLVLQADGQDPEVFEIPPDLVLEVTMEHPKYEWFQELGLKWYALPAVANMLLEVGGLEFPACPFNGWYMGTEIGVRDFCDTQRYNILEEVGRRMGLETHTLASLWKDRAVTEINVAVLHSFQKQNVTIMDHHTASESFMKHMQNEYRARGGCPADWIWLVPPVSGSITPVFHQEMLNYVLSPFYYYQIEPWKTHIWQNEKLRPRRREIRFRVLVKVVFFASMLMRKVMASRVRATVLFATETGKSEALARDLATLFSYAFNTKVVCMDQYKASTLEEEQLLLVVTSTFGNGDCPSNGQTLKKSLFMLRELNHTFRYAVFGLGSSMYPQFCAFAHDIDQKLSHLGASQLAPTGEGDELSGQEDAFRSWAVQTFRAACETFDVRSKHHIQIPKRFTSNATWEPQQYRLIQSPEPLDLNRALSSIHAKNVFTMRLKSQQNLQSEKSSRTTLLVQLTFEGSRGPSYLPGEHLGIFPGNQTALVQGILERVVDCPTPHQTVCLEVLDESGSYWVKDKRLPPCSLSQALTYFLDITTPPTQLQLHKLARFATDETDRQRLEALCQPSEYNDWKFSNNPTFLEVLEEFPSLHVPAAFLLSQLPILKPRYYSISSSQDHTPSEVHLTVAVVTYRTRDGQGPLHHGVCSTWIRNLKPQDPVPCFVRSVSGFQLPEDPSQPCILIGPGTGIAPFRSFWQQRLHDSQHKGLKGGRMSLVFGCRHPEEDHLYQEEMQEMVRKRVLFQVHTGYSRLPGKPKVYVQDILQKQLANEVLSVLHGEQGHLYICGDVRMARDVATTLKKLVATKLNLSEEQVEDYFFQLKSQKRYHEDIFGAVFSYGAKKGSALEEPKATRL
Description: Inhibition of mouse iNOS.

Experiment [4] has as its system Bacillus subtilis. The experiment can be described thus: Inhibition of NADPH-dependent Bacillus subtilis NOS using bBiDomain and Escherichia coli flavodoxin reductase YumC assessed as nitrite level up to 800 uM by Griess reaction. The method, boiled down:
(§1)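 bBiDomain with the flavodoxin reductase YumC, NADPH-driven, 50 μM H4B included. Inhibitor tested over a range of concentrations. Nitrite measured at a single time point.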
(In general: Nitrite, measured by Griess reagent, commonly stands in for NO production.)

The test system of experiment [5] is Bacillus subtilis. The experiment can be described thus: Inhibition of NADPH-dependent Bacillus subtilis NOS using bBiDomain and Escherichia coli flavodoxin reductase YumC assessed as nitrite level at 300 uM by Griess reaction. Further details: Activity: scale not given: the % may be the effect or the level left. The procedure, abridged:
as §1

A further experiment concerns the target T2, Nitric oxide synthase 3 (Bos taurus, UniProt P29473).
T2 sequence (P29473 whole entry): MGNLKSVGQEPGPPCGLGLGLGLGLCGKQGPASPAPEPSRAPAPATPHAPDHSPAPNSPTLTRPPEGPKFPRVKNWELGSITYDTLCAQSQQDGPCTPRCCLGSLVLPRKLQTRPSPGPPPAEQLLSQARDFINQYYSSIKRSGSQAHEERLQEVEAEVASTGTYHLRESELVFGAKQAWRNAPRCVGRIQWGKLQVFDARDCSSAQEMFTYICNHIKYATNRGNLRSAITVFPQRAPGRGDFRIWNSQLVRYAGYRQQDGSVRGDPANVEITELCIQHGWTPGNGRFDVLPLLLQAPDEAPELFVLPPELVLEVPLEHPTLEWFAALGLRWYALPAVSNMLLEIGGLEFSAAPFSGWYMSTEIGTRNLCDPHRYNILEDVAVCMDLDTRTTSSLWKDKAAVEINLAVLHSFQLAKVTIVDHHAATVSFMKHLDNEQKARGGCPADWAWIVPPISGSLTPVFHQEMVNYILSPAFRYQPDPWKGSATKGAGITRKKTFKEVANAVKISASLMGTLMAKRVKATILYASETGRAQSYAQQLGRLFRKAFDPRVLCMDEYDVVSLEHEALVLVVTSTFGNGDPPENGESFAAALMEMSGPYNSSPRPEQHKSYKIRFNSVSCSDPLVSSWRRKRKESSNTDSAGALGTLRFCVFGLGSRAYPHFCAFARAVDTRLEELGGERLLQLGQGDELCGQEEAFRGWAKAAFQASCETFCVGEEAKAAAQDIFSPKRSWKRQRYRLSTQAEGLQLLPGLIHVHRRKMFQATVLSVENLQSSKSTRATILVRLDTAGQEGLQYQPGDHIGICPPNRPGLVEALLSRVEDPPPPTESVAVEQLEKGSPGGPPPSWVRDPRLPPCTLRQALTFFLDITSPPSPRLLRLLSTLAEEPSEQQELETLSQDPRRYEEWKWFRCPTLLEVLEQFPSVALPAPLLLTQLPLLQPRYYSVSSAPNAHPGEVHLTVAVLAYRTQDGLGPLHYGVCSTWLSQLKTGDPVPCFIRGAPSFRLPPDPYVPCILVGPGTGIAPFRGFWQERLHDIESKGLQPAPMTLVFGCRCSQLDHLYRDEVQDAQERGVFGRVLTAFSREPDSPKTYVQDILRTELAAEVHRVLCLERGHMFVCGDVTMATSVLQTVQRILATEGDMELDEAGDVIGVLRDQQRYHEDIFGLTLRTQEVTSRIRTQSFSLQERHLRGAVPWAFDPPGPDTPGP
Description: Inhibition of bovine eNOS.

Experiment [6] deals with Bacillus subtilis. Description: Antibacterial activity against delta nos Bacillus subtilis assessed as bacterial growth up to 800 uM measured after overnight incubation relative to control. The class given is functional. Particulars: in the assay text read “at 500 uM” for “up to 800 uM”. The method, boiled down:
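WT (ATCC 23857) and Δnos strains grown to OD600 ≈ 1.0, diluted to OD600 0.6 in LB, then mixed with M9 minimal media with or without NOS inhibitor (final 500 μM) and/or acriflavine (final 800 μM). 30 min at 30 °C, serially diluted, plated on LB agar + 0.5% glucose, overnight at 37 °C. CFU counted; percent survival relative to untreated cells.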

Active and inactive are the calls of the source. No cut-off for these calls is given here.

Turning to `N=C(NO)NCCC[C@H](N)C(=O)O`, the Ks in the experiment with Bacillus subtilis [1] was found to be 3.2 µM; with Bacillus subtilis [2], 1.9 µM.
Consider `Cc1cc(N)nc(CCc2cc(CN)cc(CCc3ccc4cc[nH]c4n3)c2)c1`, for which the Ks in the experiment on Bacillus subtilis [1] was 10 µM; in the experiment with Bacillus subtilis [2] it was 12 µM. Moreover, the Ki was 0.22 µM at Nitric oxide synthase 1 and 7.1 µM in experiment [3]. Moreover, the inhibition result in the experiment with Bacillus subtilis [4] and in the experiment on Bacillus subtilis [5] was “Active” each time.
In the case of `Cc1cc(N)nc(CCc2cc(C#N)cc(NCCc3ccccn3)c2)c1`, the Ki was 1.27 µM at Nitric oxide synthase 1, 1.56 µM at Nitric oxide synthase 3 and 12.8 µM in experiment [3]. Also, the inhibition result with Bacillus subtilis [4] and in the experiment with Bacillus subtilis [5] was “Active” each time.
As to `Cc1cc(N)nc(CCc2cc(CN)cc(CCc3cc(C)cc(N)n3)c2)c1`, the Ks is 15 µM in the experiment with Bacillus subtilis [1] and 47 µM in the experiment on Bacillus subtilis [2]. Further, the inhibition result in the experiment with Bacillus subtilis [4] and with Bacillus subtilis [5] was “Active” in each case.
For the molecule `Cc1cc(N)nc(CCc2cc(CCCN)cc(CCc3cc(C)cc(N)n3)c2)c1`, the results for the Ks in the experiment on Bacillus subtilis [1] and in the experiment on Bacillus subtilis [2] were 16 µM and 19 µM, respectively. In addition, the inhibition entry in the experiment on Bacillus subtilis [4] and in the experiment on Bacillus subtilis [5] was “Active” in each case.
In the case of `N=C(Nc1cccc(OCC(O)c2cccc(NC(=N)c3cccs3)c2)c1)c1cccs1` (stereo not given), the inhibition entry with Bacillus subtilis [4] and in the experiment with Bacillus subtilis [5] was “Active” throughout.
For the molecule `CNc1cc(C)cc(CCc2cc(C#N)cc(CCc3cc(C)cc(N)n3)c2)n1`, the Ks in the experiment on Bacillus subtilis [1] came to 12 µM; in the experiment with Bacillus subtilis [2], 19 µM. The inhibition constant Ki on Nitric oxide synthase 1 came to 0.196 µM; at Nitric oxide synthase 3, 11.8 µM; in experiment [3], 14.4 µM. The inhibition result with Bacillus subtilis [4] and with Bacillus subtilis [5] was “Active” throughout.
Turning to `Cc1cc(N)nc(CCc2cc(N)cc(CCc3cc(C)cc(N)n3)c2)c1`, the Ks was 0.91 µM in the experiment on Bacillus subtilis [1] and 1.9 µM with Bacillus subtilis [2]. The inhibition result in the experiment on Bacillus subtilis [4] was “Active”. Besides, the Activity in the experiment with Bacillus subtilis [5] was found to be 49.2%. The “inhibition (INH)” value in the experiment with Bacillus subtilis [6] is recorded as 36%.

One may read the Ki as a dissociation constant, usually derived from enzyme kinetics or from competition with a known ligand.
